# Assay outcomes (PubChem BioAssay)
# T cell HTS: modulates CD8 T cell binding to vesicles. 2C CD8+ T cell-vesicle binding, flow cytometry; stronger effect = lower value. response (vesicle binding), % at 7 µM. hit rate 0.068% among 330,000;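 active means response, share of CD8 T cells binding vesicles, and their 90th percentile fluorescence all below set limits, cut at about 80% in these data, passing the limit was not always enough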;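 further: values below 100% mean blocked vesicle binding to the CD8+ T cells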
#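 Test system: purified 2C TCR transgenic mouse naive CD8+ T cells. Probe or stimulus: QL9-peptide-loaded Drosophila micro-vesicles bearing Ld, ICAM-1 and B7-1. Incubation: binding step 1.5 h, 37 °C, antibody labelling 20 min, ice. Measured by: flow cytometry of vesicle-bound cells.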
# V-ATPase pHluor: alters yeast V-ATPase proton transport; response, % at 10 µM; AID 504577; hit rate 0.37% among 350,000; S. cerevisiae, pHLuorin cytosolic pH fluorescence; in the data active means response mostly above about 7.3%, no sharp cut-off; inactive means mostly below about 5.4%; further: actives read high
# NTR1 ag: activates human neurotensin receptor 1; NTR1-U2OS beta-arrestin-GFP spot imaging, agonist mode; activation, % at 20 µM; hit rate 0.17% among 330,000; AID 493036;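 active means activation at or above 40% of the spot to cytoplasm intensity ratio, with at least 20 cells analyzed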;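 further: 0% = DMSO without peptide and 100% = 100 nM NTR1 peptide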
# XiGFP reactiv: activators of X-chromosome reactivation in mouse fibroblasts; hit rate 0.055% among 360,000; XiGFP mouse fibroblasts, % GFP-positive cells imaging, 3 d; cells co-treated with 5-aza-dC sensitizer; scaled so ellipticine positive control = 100%; activation, % at 7.58 µM;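 active means mean normalized replicate activation at least 10% and every replicate at or above 10%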;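 further: 0% = median of on-plate neutral control wells and 100% = ellipticine 6 µM median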
#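 Assay system: SV40-immortalized XiGFP fibroblast cells, line 68-5-11; buffer or medium: DMEM plus 5-aza-dC sensitizer; compound: one concentration, pinned; timing: compounds 3 days, fix/stain 15 min at room temperature; benchmarks: positive control ellipticine, 6 µM final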
# beta cell repl: induces beta-cell replication in MIN6 cells; AID 2380; MIN6 cells proliferation, ATPlite luminescence, 48 h; cells starved in 0.2% serum; 100% = growth in 10% serum; hit rate 0.29% among 330,000; proliferation, % at 10 µM;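 active means compounds whose signal lies at least 3.5 SD above the mean of all wells on their plate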;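 further: 0% = DMSO-treated cells in low-serum medium and 100% = 10% serum control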
# Arrestin-AP2 inh: human beta-arrestin and AP2 interaction inhibition; AID 504490; hit rate 0.31% among 340,000; FITC-arrestin peptide / GST-AP2 beads, flow cytometry; AP2 beta2 appendage carries R879A mutation; inhibition, % at 10 µM;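 active means inhibition above a set limit, near 3 SD of compounds lacking own fluorescence, cut at about 54% in these data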;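 further: plate controls were DMSO wells for no effect and 5 µM unlabelled arrestin peptide for full effect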
#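 Measured by: flow cytometry, FL1 (488/535 nm); Material: AP2 appendage R879A on GSH beads; Evaluation: percent response; Timing: pre-incubation 12 min, peptide binding 1 h, room temperature; Also added: 50 nM FITC-arrestin peptide; Medium: PBS with 0.05% Tween 20 and 0.1% BSA.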
# Arr-AP2 CP1: human beta-arrestin and AP2 interaction inhibition, cherry pick; inhibition, % at 10 µM; AID 504908; GST-AP2 beads, FITC arrestin peptide binding, flow cytometry; GST-fused beta2-adaptin appendage, R879A mutant; shares compounds with Arrestin-AP2 inh; hit rate 2% among 1,300;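 active means inhibition above a set limit, roughly 3 SD of non-fluorescent compound noise, cut at about 38% in these data; inactive means inhibition at or below that limit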;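 further: loss of bead fluorescence from 50 nM FITC arrestin peptide bound to appendage; 0% = negative control wells and 100% = excess unlabelled arrestin peptide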
# Target sequence (P63010 whole entry, looked up, the tested form may be a part, one chain of several): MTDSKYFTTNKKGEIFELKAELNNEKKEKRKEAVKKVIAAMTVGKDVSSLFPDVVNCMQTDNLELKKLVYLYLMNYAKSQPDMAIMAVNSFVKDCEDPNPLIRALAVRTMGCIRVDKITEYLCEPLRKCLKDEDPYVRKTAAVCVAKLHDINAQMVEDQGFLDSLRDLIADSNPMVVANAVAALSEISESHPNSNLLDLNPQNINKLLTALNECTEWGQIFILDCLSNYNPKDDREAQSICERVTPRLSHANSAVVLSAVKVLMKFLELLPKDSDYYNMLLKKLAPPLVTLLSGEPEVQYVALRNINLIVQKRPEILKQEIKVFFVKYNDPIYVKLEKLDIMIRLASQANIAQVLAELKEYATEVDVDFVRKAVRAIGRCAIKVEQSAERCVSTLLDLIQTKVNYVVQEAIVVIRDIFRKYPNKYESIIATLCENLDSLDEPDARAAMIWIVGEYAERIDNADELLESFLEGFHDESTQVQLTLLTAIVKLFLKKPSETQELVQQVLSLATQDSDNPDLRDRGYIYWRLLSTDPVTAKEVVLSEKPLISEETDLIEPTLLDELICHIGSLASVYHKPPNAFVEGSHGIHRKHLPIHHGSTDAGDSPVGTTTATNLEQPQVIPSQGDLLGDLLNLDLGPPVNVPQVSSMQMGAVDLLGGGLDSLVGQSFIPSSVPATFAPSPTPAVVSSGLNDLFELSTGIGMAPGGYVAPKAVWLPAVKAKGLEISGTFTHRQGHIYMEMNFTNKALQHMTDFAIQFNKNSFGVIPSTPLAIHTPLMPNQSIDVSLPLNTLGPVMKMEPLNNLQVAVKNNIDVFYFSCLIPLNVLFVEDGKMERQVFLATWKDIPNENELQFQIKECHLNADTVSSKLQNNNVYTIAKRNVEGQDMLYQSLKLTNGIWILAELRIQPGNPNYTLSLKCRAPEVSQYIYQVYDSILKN
# GST GSH counter: GST-GSH bead binding interference, counter-screen; GST-fluorescein binding to GSH beads, fluorescence; shares compounds with Arrestin-AP2 inh; inhibition, % at 10 µM; hit rate 2% among 1,300;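 active means inhibition above 50%, about 3 SD of the inhibition seen with non-fluorescent compounds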;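 further: fluorescein maleimide labelled GST captured on 4 micron glutathione beads; higher means more loss of bead fluorescence from quenching or blocked binding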
# The depositor's hits bear a star; . = not tested or not shown. Compounds with a hit are over-represented: about 0.89% of the library has one in this group of screens.
SMILES,T cell HTS,V-ATPase pHluor,NTR1 ag,XiGFP reactiv,beta cell repl,Arrestin-AP2 inh,Arr-AP2 CP1,GST GSH counter
C[C@@H]1CN([C@H](C)CO)C(=O)c2cc(NS(=O)(=O)c3ccc(Cl)cc3)ccc2O[C@@H](C)CCCCO[C@@H]1CN(C)C(=O)CCC(F)(F)F,.,.,.,0.1,.,.,.,.
C/C=C/c1cnc2c(c1)C(=O)N([C@H](C)CO)C[C@H](C)[C@H](CN(C)C(=O)NCCC)O2,.,.,.,-0.6,.,.,.,.
Cc1ccc(S(=O)(=O)Nc2cc(Cl)c(O)cc2C)cc1,772.5,-2.0,1.2,.,-2.2,57.8*,3.5,-3.8
COC(=O)c1cccc(NC(=O)CN(c2ccc3c(c2)OCO3)S(C)(=O)=O)c1C,458.1,-4.6,0.8,.,0.3,61.1*,7.4,4.8
COc1ccc(C(=O)C(CCCCC(CN(C)C)C(=O)c2ccc(OC)cc2)CN(C)C)cc1 (centres undefined),177.0,2.5,0.0,.,-6.8,4.2,.,.
CCN(CC)C(=O)Cn1cc(/C=C(\C#N)C(=O)NC2CC2)c2ccccc21,111.9,1.8,0.3,0.0,0.0,61.0*,7.7,-6.3
CCOc1ccc(S(=O)(=O)Nc2ccc(C(=O)NCC3CCCO3)cc2)cc1 (centres undefined),385.1,-2.7,0.0,0.4,1.9,56.0*,21.0,-9.0
CN(CC(=O)NCCc1ccc(S(N)(=O)=O)cc1)S(=O)(=O)c1cccc2nsnc12,263.3,-8.6,-1.2,0.0,-2.2,80.5*,-1.4,-9.8
O=C1C(Cl)=C(N2CCC(C(=O)O)CC2)C(=O)c2ccccc21,195.3,0.7,4.4,.,-3.9,26.5,.,.
Cc1ccc(NC(=O)CCS(=O)(=O)c2ccccc2)cc1S(=O)(=O)N1CCCCCC1,.,2.0,-0.6,0.0,3.5,58.1*,-9.8,0.2
CCOC(=O)c1sc(NC(=S)NC(=O)c2ccco2)nc1C,256.9,-4.8,7.0,0.0,-1.9,0.3,.,.
C[C@H]1CN([C@@H](C)CO)C(=O)c2cc(C#Cc3cccc(F)c3)cnc2O[C@@H]1CN(C)C(=O)C1CCOCC1,.,.,.,1.0,.,.,.,.
Cc1c(N(C(=O)Nc2ccccc2)C2=NCC(C)S2)c(=O)n(-c2ccccc2)n1C (centres undefined),323.9,-0.1,0.7,.,-2.8,98.0*,-2.8,-0.8
CC(C)NC(=O)Nc1ccc2c(c1)C(=O)N([C@@H](C)CO)C[C@H](C)[C@H](CN(C)Cc1ccc3c(c1)OCO3)OCCCC[C@H](C)O2,.,.,.,0.0,.,.,.,.
CC(=O)Nc1ccc2c(c1)C(=O)N(C)C[C@H](C)[C@@H](CN(C)C(C)=O)O2,.,.,.,0.3,.,.,.,.
C=CCN1C(=O)/C(=C/c2ccc(-c3ccc(F)cc3)o2)SC1=S,372.0,7.3,2.3,0.1,0.6,66.5*,10.3,20.0
Cc1cc(C(=O)CSc2cccc[n+]2[O-])c(C)n1-c1ccc(OC(F)F)cc1,82.9,-3.0,-0.4,1.5,-2.4,-4.6,.,.
CO[C@H]1CN(C)C(=O)c2cc(NC(=O)Nc3c(C)noc3C)ccc2OC[C@@H](C)N(C)C[C@H]1C,.,.,.,0.0,.,.,.,.
CCn1cc(C(=O)N[C@@H](C)C(=O)OC)c(=O)c2cc3c(cc21)OCO3,803.2,-0.1,-1.1,0.3,-2.4,55.0*,-1.5,-4.7
C[C@@H]1CN([C@@H](C)CO)C(=O)c2cccc(NC(=O)C3CC3)c2O[C@H]1CN(C)S(C)(=O)=O,.,.,.,0.0,.,.,.,.
Cc1cc(Cl)ccc1N(CC(=O)NCc1ccc2c(c1)OCO2)S(C)(=O)=O,685.6,2.7,-0.2,0.0,-2.5,60.3*,11.2,-2.7
CN(CC(=O)Nc1ccc(N2CCOCC2)cc1)C(=O)CSc1ccccc1F,585.3,3.6,1.5,0.6,8.3,-4.8,.,.
O=C(NCCN1CCOCC1)c1ccc2c(c1)N(Cc1ccccc1)C(=O)c1ccccc1S2,361.4,-4.9,-0.3,0.0,0.3,61.9*,2.1,1.3
CC(CCc1ccccc1)NC(=O)COC(=O)c1ccc([N+](=O)[O-])cc1 (centres undefined),324.9,-3.6,-1.7,0.1,-2.7,32.3,.,.
